Data on one compound can be found in BindingDB's records for doi:10.1016/j.bmcl.2012.10.080 (University of California, 2012).

The target of the assay is T1, Phospholipase A2, membrane associated (Homo sapiens, UniProt P14555).
T1 sequence (P14555 whole entry): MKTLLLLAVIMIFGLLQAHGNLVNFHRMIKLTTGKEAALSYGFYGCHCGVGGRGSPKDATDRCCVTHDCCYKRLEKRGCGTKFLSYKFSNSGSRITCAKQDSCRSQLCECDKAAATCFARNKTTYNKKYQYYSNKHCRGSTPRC
Nature of the assay: Inhibition of sPLA2-IIA (unknown origin)-integrin alphaVbeta3 interaction in human K562 cells pretreated for 30 mins to immobilized sPLA2 before adding cells by phosphatase assay. Put shortly: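 Wells coated with sPLA2-IIA and blocked with BSA were preincubated with compound (10 to 500 μM) for 30 min. Integrin αvβ3-transfected K562 erythroleukemia cells were then added for 1 h at 37 °C, and bound cells were quantified by phosphatase assay. IC50 and maximum inhibition were derived from dose-response experiments.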

Usually IC50 stands for the concentration at which inhibition is half-maximal. On to `Cc1nc(NC(=O)c2ccccc2)sc1-c1cc(C(=O)NCC(=O)O)[nH]n1`, for which the IC50 was 241 µM.
